{"source": "ChEMBL document CHEMBL2016548", "about": "“Synthesis and evaluation of anti-thrombotic activity of benzocoumarin amide derivatives” (Bioorg Med Chem Lett, 2012)", "key": {"Mus musculus [1]": {"system": "Mus musculus", "test": "Anti-thrombotic activity in collagen and adrenaline challenged mouse pulmonary thromboembolism model assessed as protection from paralysis or death at 30 uM/kg, po administered 60 mins prior to thrombotic challenge", "type": "functional", "how_it_was_run": "(§1)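 Mice were dosed orally 60 min before the challenge, alongside a vehicle group. Pulmonary thromboembolism was then induced by tail-vein injection of a collagen plus adrenaline mixture. Groups held ten mice per test agent and five per reference drug or vehicle. The read-out was % protection against hind-limb paralysis or death.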"}, "Mus musculus [2]": {"system": "Mus musculus", "test": "Increase of bleeding time in mouse at 30 uM/kg, po administered 60 mins prior to tail incision", "type": "ADME, organism-based", "details": "in vivo, 1 h", "how_it_was_run": "(§2)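 Compound, aspirin or vehicle given orally 60 min before cutting the tail 2 mm from the tip, five mice per group. Blood was blotted onto filter paper every 10–15 s until flow stopped. Bleeding time is the interval from incision to cessation.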"}, "Platelet [3]": {"system": "Platelet", "test": "Antiplatelet activity in mouse platelet rich plasma assessed as inhibition of collagen-induced platelet aggregation at 30 uM by aggregometry", "type": "functional, cell-free", "how_it_was_run": "(§3)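 Mice anaesthetized with ether and bled by cardiac puncture. Platelet-rich plasma was pooled, split into sub-pools and spiked with compound or vehicle. Aggregation was induced with ADP or collagen and followed on a dual-channel aggregometer. Data given as mean ± SEM, n = 3, compared against vehicle control.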"}, "Platelet [4]": {"system": "Platelet", "test": "Antiplatelet activity in mouse platelet rich plasma assessed as inhibition of ADP-induced platelet aggregation at 30 uM by aggregometry", "type": "functional, cell-free", "how_it_was_run": "as §3"}, "Mus musculus [5]": {"system": "Mus musculus", "test": "Ex-vivo antiplatelet activity in mouse platelet rich plasma assessed as inhibition of ADP-induced platelet aggregation at 30 uM/kg, po for 3 days by aggregometry", "type": "functional"}, "Mus musculus [6]": {"system": "Mus musculus", "test": "Ex-vivo antiplatelet activity in mouse platelet rich plasma assessed as inhibition of collagen-induced platelet aggregation at 30 uM/kg, po for 3 days by aggregometry", "type": "functional"}, "Plasma [7]": {"system": "Plasma", "test": "Anticoagulant activity in mouse platelet poor plasma assessed as increase in activated partial thromboplastin time at 30 uM by coagulometry", "type": "functional, cell-free", "how_it_was_run": "(§4)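 Mice anaesthetized with ether and bled by cardiac puncture. Platelet-poor plasma was pooled, split into sub-pools and spiked with compound or vehicle. Thrombin time, prothrombin time and APTT were run with commercial kits per manufacturer's instructions on a semi-automated coagulometer. Data given as mean ± SEM, n = 3, compared against vehicle control.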"}, "Plasma [8]": {"system": "Plasma", "test": "Anticoagulant activity in mouse platelet poor plasma assessed as increase in thrombin time at 30 uM by coagulometry", "type": "functional, cell-free", "how_it_was_run": "as §4"}, "Plasma [9]": {"system": "Plasma", "test": "Anticoagulant activity in mouse platelet poor plasma assessed as increase in prothrombin time at 30 uM by coagulometry", "type": "functional, cell-free", "how_it_was_run": "as §4"}, "Platelet [10]": {"system": "Platelet", "test": "Antiplatelet activity in mouse platelet rich plasma assessed as inhibition of collagen-induced platelet aggregation at 10 uM by aggregometry", "type": "functional, cell-free", "how_it_was_run": "as §3"}, "Platelet [11]": {"system": "Platelet", "test": "Antiplatelet activity in mouse platelet rich plasma assessed as inhibition of ADP-induced platelet aggregation at 10 uM by aggregometry", "type": "functional, cell-free", "how_it_was_run": "as §3"}, "Plasma [12]": {"system": "Plasma", "test": "Anticoagulant activity in mouse platelet poor plasma assessed as increase in activated partial thromboplastin time at 10 uM by coagulometry", "type": "functional, cell-free", "how_it_was_run": "as §4"}, "Plasma [13]": {"system": "Plasma", "test": "Anticoagulant activity in mouse platelet poor plasma assessed as increase in thrombin time at 10 uM by coagulometry", "type": "functional, cell-free", "how_it_was_run": "as §4"}, "Plasma [14]": {"system": "Plasma", "test": "Anticoagulant activity in mouse platelet poor plasma assessed as increase in prothrombin time at 10 uM by coagulometry", "type": "functional, cell-free", "how_it_was_run": "as §4"}, "Mus musculus [15]": {"system": "Mus musculus", "test": "Ex-vivo anticoagulant activity in mouse platelet poor plasma assessed as increase in thrombin time at 30 uM/kg, po for 3 days by coagulometry", "type": "functional", "how_it_was_run": "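Mice were dosed orally for three days, then bled by cardiac puncture under ether anaesthesia. Thrombin time was measured in platelet-poor plasma with a commercial kit on a semi-automated coagulometer and compared with vehicle-treated controls.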"}, "Platelet [16]": {"system": "Platelet", "test": "Antiplatelet activity in mouse platelet rich plasma assessed as inhibition of collagen-induced platelet aggregation at 100 uM by aggregometry", "type": "functional, cell-free", "how_it_was_run": "as §3"}, "Platelet [17]": {"system": "Platelet", "test": "Antiplatelet activity in mouse platelet rich plasma assessed as inhibition of ADP-induced platelet aggregation at 100 uM by aggregometry", "type": "functional, cell-free", "how_it_was_run": "as §3"}, "Mus musculus [18]": {"system": "Mus musculus", "test": "Anti-thrombotic activity in collagen and adrenaline challenged mouse pulmonary thromboembolism model assessed as protection from paralysis or death at 30 mg/kg, po administered 60 mins prior thrombotic challenge", "type": "functional", "how_it_was_run": "as §1"}, "Mus musculus [19]": {"system": "Mus musculus", "test": "Increase of bleeding time in mouse at 30 mg/kg, po administered 60 mins prior to tail incision", "type": "ADME, organism-based", "parameters": "dose 30 mg/kg, route oral", "details": "in vivo, 1 h", "how_it_was_run": "as §2"}}, "note": "The source made the active and inactive calls. No cut-off for these calls is given here."}
{"compound": "Cc1cc(=O)oc2c1ccc1c(OCC(=O)NC(C)(C)C)cccc12", "values": [{"measurement": "Activity", "setting": "Mus musculus [1]", "result": 40, "unit": "%"}, {"measurement": "Activity", "setting": "Mus musculus [2]", "result": 96.5, "unit": "%"}, {"measurement": "inhibition", "setting": "Platelet [3]", "result": "Active"}, {"measurement": "inhibition", "setting": "Platelet [4]", "result": "Active"}, {"measurement": "inhibition (INH)", "setting": "Mus musculus [5]", "result": 38, "unit": "%"}, {"measurement": "inhibition (INH)", "setting": "Mus musculus [6]", "result": 90, "unit": "%"}, {"measurement": "Activity", "setting": "Plasma [7]", "result": "inactive"}, {"measurement": "Activity", "setting": "Plasma [8]", "result": "Active"}, {"measurement": "Activity", "setting": "Plasma [9]", "result": "inactive"}, {"measurement": "inhibition", "setting": "Platelet [10]", "result": "inactive"}, {"measurement": "inhibition", "setting": "Platelet [11]", "result": "inactive"}, {"measurement": "Activity", "setting": "Plasma [12]", "result": "inactive"}, {"measurement": "Activity", "setting": "Plasma [13]", "result": "inactive"}, {"measurement": "Activity", "setting": "Plasma [14]", "result": "inactive"}, {"measurement": "Activity", "setting": "Mus musculus [15]", "result": 74, "unit": "%"}]}
{"compound": "Cc1cc(=O)oc2c1ccc1c(OCC(=O)NCc3ccccc3)cccc12", "values": [{"measurement": "Activity", "setting": "Mus musculus [1]", "result": 10, "unit": "%"}, {"measurement": "Activity", "setting": "Mus musculus [2]", "result": 8.5, "unit": "%"}]}
{"compound": "Cc1cc(=O)oc2c1ccc1c(OCC(=O)NCCCO)cccc12", "values": [{"measurement": "Activity", "setting": "Mus musculus [1]", "result": 45, "unit": "%"}, {"measurement": "Activity", "setting": "Mus musculus [2]", "result": 112.5, "unit": "%"}, {"measurement": "inhibition", "setting": "Platelet [3]", "result": "Active"}, {"measurement": "inhibition", "setting": "Platelet [4]", "result": "Active"}, {"measurement": "Activity", "setting": "Plasma [7]", "result": "inactive"}, {"measurement": "Activity", "setting": "Plasma [8]", "result": "Active"}, {"measurement": "Activity", "setting": "Plasma [9]", "result": "inactive"}, {"measurement": "inhibition", "setting": "Platelet [10]", "result": "inactive"}, {"measurement": "inhibition", "setting": "Platelet [11]", "result": "inactive"}, {"measurement": "Activity", "setting": "Plasma [12]", "result": "inactive"}, {"measurement": "Activity", "setting": "Plasma [13]", "result": "inactive"}, {"measurement": "Activity", "setting": "Plasma [14]", "result": "inactive"}]}
{"compound": "COc1cc(NC(=O)COc2cccc3c2ccc2c(C)cc(=O)oc23)cc(OC)c1OC", "values": [{"measurement": "Activity", "setting": "Mus musculus [1]", "result": 20, "unit": "%"}, {"measurement": "Activity", "setting": "Mus musculus [2]", "result": 41.7, "unit": "%"}]}
{"compound": "Cc1cc(=O)oc2c1ccc1c(OCC(=O)Nc3ccc(S(N)(=O)=O)cc3)cccc12", "values": [{"measurement": "Activity", "setting": "Mus musculus [1]", "result": "<10", "unit": "%"}, {"measurement": "Activity", "setting": "Mus musculus [2]", "result": 16.5, "unit": "%"}]}
{"compound": "COc1ccc(CNC(=O)COc2cccc3c2ccc2c(C)cc(=O)oc23)cc1", "values": [{"measurement": "Activity", "setting": "Mus musculus [1]", "result": 10, "unit": "%"}, {"measurement": "Activity", "setting": "Mus musculus [2]", "result": 8.2, "unit": "%"}]}
{"compound": "Cc1cc(=O)oc2c1ccc1c(OCC(=O)Nc3cccc(C(=O)O)c3)cccc12", "values": [{"measurement": "Activity", "setting": "Mus musculus [1]", "result": "<10", "unit": "%"}, {"measurement": "Activity", "setting": "Mus musculus [2]", "result": 8.5, "unit": "%"}]}
{"compound": "Cc1cc(=O)oc2c1ccc1c(OCC(=O)NC3CCCCC3)cccc12", "values": [{"measurement": "Activity", "setting": "Mus musculus [1]", "result": 10, "unit": "%"}, {"measurement": "Activity", "setting": "Mus musculus [2]", "result": 0, "unit": "%"}]}
{"compound": "CCCNC(=O)COc1cccc2c1ccc1c(C)cc(=O)oc12", "values": [{"measurement": "Activity", "setting": "Mus musculus [1]", "result": 40, "unit": "%"}, {"measurement": "Activity", "setting": "Mus musculus [2]", "result": 91.5, "unit": "%"}, {"measurement": "inhibition", "setting": "Platelet [3]", "result": "Active"}, {"measurement": "inhibition", "setting": "Platelet [4]", "result": "Active"}, {"measurement": "Activity", "setting": "Plasma [7]", "result": "inactive"}, {"measurement": "Activity", "setting": "Plasma [8]", "result": "Active"}, {"measurement": "Activity", "setting": "Plasma [9]", "result": "inactive"}, {"measurement": "inhibition", "setting": "Platelet [10]", "result": "inactive"}, {"measurement": "inhibition", "setting": "Platelet [11]", "result": "inactive"}, {"measurement": "Activity", "setting": "Plasma [12]", "result": "inactive"}, {"measurement": "Activity", "setting": "Plasma [13]", "result": "inactive"}, {"measurement": "Activity", "setting": "Plasma [14]", "result": "inactive"}]}
{"compound": "Cc1cc(=O)oc2c1ccc1c(OCC(=O)N3CCN(C)CC3)cccc12", "values": [{"measurement": "Activity", "setting": "Mus musculus [1]", "result": 10, "unit": "%"}, {"measurement": "Activity", "setting": "Mus musculus [2]", "result": 8.5, "unit": "%"}]}
{"compound": "Cc1cc(=O)oc2c1ccc1c(OCC(=O)NC(C)C)cccc12", "values": [{"measurement": "Activity", "setting": "Mus musculus [1]", "result": 10, "unit": "%"}, {"measurement": "Activity", "setting": "Mus musculus [2]", "result": 66.5, "unit": "%"}]}
{"compound": "CC(=O)Oc1ccccc1C(=O)O", "note": "[ASPIRIN]", "values": [{"measurement": "inhibition", "setting": "Platelet [16]", "result": "Active"}, {"measurement": "inhibition", "setting": "Platelet [17]", "result": "Active"}, {"measurement": "Activity", "setting": "Mus musculus [18]", "result": 37, "unit": "%"}, {"measurement": "Activity", "setting": "Mus musculus [19]", "result": 100, "unit": "%"}]}
{"compound": "Cc1cc(=O)oc2c1ccc1c(OCC(=O)N3CCCCC3)cccc12", "values": [{"measurement": "Activity", "setting": "Mus musculus [1]", "result": 30, "unit": "%"}, {"measurement": "Activity", "setting": "Mus musculus [2]", "result": 58.5, "unit": "%"}]}
{"compound": "Cc1cc(=O)oc2c1ccc1c(OCC(=O)N3CCOCC3)cccc12", "values": [{"measurement": "Activity", "setting": "Mus musculus [1]", "result": 30, "unit": "%"}, {"measurement": "Activity", "setting": "Mus musculus [2]", "result": 66.8, "unit": "%"}]}
{"compound": "Cc1ccc(CNC(=O)COc2cccc3c2ccc2c(C)cc(=O)oc23)cc1C", "values": [{"measurement": "Activity", "setting": "Mus musculus [2]", "result": 58.5, "unit": "%"}]}
